{"source": "paper PMC3553949", "about": "(Nucleic Acids Research, 2012)", "molecules": {"B1": {"name": "EGFP-NIPP1: ectopically expressed EGFP-NIPP1 wild-type (protein)", "chain": "MAAAANSGSSLPLFDCPTWAGKPPPGLHLDVVKGDKLIEKLIIDEKKYYLFGRNPDLCDFTIDHQSCSRVHAALVYHKHLKRVFLIDLNSTHGTFLGHIRLEPHKPQQIPIDSTVSFGASTRAYTLREKPQTLPSAVKGDEKMGGEDDELKGLLGLPEEETELDNLTEFNTAHNKRISTLTIEEGNLDIQRPKRKRKNSRVTFSEDDEIINPEDVDPSVGRFRNMVQTAVVPVKKKRVEGPGSLGLEESGSRRMQNFAFSGGLYGGLPPTHSEAGSQPHGIHGTALIGGLPMPYPNLAPDVDLTPVVPSAVNMNPAPNPAVYNPEAVNEPKKKKYAKEAWPGKKPTPSLLI", "modifications": "left off: EGFP, end not stated, kept"}, "B2": {"name": "FHA mutant: EGFP-NIPP1 with mutated FHA domain (protein)", "chain": "B1 chain with S68A, R69A, V70A, H71A", "modifications": "left off: EGFP, end not stated, kept"}, "B3": {"name": "NIPP1: recombinant His-NIPP1, or immunoprecipitated EGFP-NIPP1/PP1 complex (protein, UniProt Q12972 1-351, looked up)", "Nuclear inhibitor of protein …": "B1 chain", "modifications": "His tag"}}, "key": {"EGFP-EZH2 [1]": {"tested_on": "EGFP-EZH2", "assay_type": "cell-based, mouse", "conditions": "100 µM roscovitine, 2 h preincubation, HEK293T cells", "how_it_was_run": "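HEK293T cells were transfected (Jetprime) with EGFP-tagged mouse EZH2, then preincubated with the CDK inhibitor roscovitine before lysis. EGFP-EZH2 was probed by immunoblot with a rabbit antibody raised against the Thr416-phosphorylated peptide (residues 410–421) coupled to KLH. The antibody was affinity-purified on non-phospho and phospho-peptide–BSA columns. Detection was by ECL imaging.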"}, "[2]": {"tested_on": "EZH2-FHA interaction (EGFP-EZH2 / GST-FHA of NIPP1)", "experiment": "Competition GST pull-down of EGFP-EZH2 with EZH2 dodecapeptides", "assay_type": "binding", "conditions": "1 mM of the indicated EZH2 dodecapeptides"}, "NIPP1 FHA domain": {"target": "NIPP1 FHA domain (Homo sapiens, UniProt Q12972)", "experiment": "NMR titration", "assay_type": "binding", "how_it_was_run": "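¹⁵N-labelled NIPP1 FHA domain was expressed in E. coli grown in M9 with ¹⁵NH₄Cl, His₆-MBP tag removed by TEV, and purified by size exclusion. The domain (0.1 mM) in 20 mM BisTris pH 6.3, 50 mM NaCl, 5 mM DTT was titrated with increasing mouse EZH2 dodecapeptide concentrations at 298 K (500 MHz, 2D ¹H,¹⁵N HSQC). Kd came from nonlinear fitting of CSP versus peptide concentration.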"}, "EED, SUZ12 and RbAp48": {"tested_on": "EED, SUZ12 and RbAp48", "experiment": "PRC2 components in immunoprecipitated EGFP-EZH2 complexes", "assay_type": "binding", "conditions": "immunoblot, Supplementary Figure S5"}, "PP1": {"tested_on": "PP1", "experiment": "PP1 associated with immunoprecipitated EGFP-EZH2", "assay_type": "binding", "conditions": "HEK293T cell lysates, immunoblot", "how_it_was_run": "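EGFP-EZH2 (wild-type or TP5 mutant; EGFP-βgal control) was transiently expressed in HEK293T cells and immunoprecipitated from lysates. Lysis buffers contained 20 mM NaF, 5 µM leupeptin, 0.5 mM PMSF and 0.5 mM benzamidine. Co-precipitated PP1 was detected by immunoblotting with ECL.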"}, "NIPP1-FHA domain": {"tested_on": "NIPP1-FHA domain", "experiment": "GST pull-down of EGFP-EZH2 TP mutants with GST-FHA", "assay_type": "binding", "conditions": "Thr to Ala mutants, n = 4", "how_it_was_run": "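Mouse EZH2 Thr→Ala mutants were made by site-directed mutagenesis in an EGFP-IRES-puro vector and transfected with Jetprime. Lysis buffers contained NaF, leupeptin, PMSF and benzamidine.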"}, "endogenous NIPP1": {"tested_on": "endogenous NIPP1", "experiment": "Co-immunoprecipitation of EZH2 fusions with endogenous NIPP1", "assay_type": "binding", "conditions": "HEK293T cell lysates"}, "EGFP-EZH2 [3]": {"tested_on": "EGFP-EZH2", "experiment": "Phosphorylation status of EGFP-EZH2 TP mutants in cells", "assay_type": "cell-based, mouse", "conditions": "EGFP-EZH2 mutant from cells, immunoblot", "how_it_was_run": "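EGFP-tagged mouse EZH2 variants (EGFP alone as control) were expressed in cells and isolated by EGFP trap. Elution used 0.2 M glycine pH 2.5 for 90 s, immediately neutralised with 1 M Tris pH 10.8. Eluates were immunoblotted with a pan-phospho-Thr-Pro antibody and an affinity-purified phospho-Thr416 (pTP5) antibody. Blots were visualised by ECL and quantified by densitometry.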"}, "EGFP-EZH2 [4]": {"tested_on": "EGFP-EZH2", "experiment": "In vitro phosphorylation of EGFP-EZH2 by cyclinA/CDK2", "assay_type": "biochemical, mouse", "conditions": "autoradiography, γ32P-ATP, cyclinA/CDK2, 60 min, 30°C", "how_it_was_run": "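Purified EGFP-tagged mouse EZH2 was incubated 60 min at 30°C with recombinant cyclinA/CDK2 (bacterially expressed). Buffer: 20 mM Tris/HCl pH 7.5, 2 mM DTT, 0.1 mg/ml BSA, 2 mM MgAc, 100 µM ATP, with or without γ³²P-ATP.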"}, "EZH2, EED and SUZ12": {"tested_on": "EZH2, EED and SUZ12", "experiment": "EGFP trap of EGFP-NIPP1 and co-precipitation of core PRC2 components", "assay_type": "binding", "conditions": "EGFP-NIPP1 WT or FHAm, HEK293T cell lysates", "how_it_was_run": "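EGFP-NIPP1 is expressed in HEK293T cells by plasmid transfection (Jetprime) and captured by EGFP trap from lysates. Lysis buffer contains 20 mM NaF, 5 µM leupeptin, 0.5 mM PMSF and 0.5 mM benzamidine. Co-precipitated proteins are detected by immunoblotting, using anti-EZH2 (AC-22), an in-house rabbit anti-EED raised against His-EED, and anti-SUZ12 (3C1.2).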"}, "EGFP-EZH2 [5]": {"tested_on": "EGFP-EZH2", "experiment": "In vitro dephosphorylation of EGFP-EZH2 by PP1", "assay_type": "biochemical, mouse", "how_it_was_run": "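Mouse EGFP-EZH2 is expressed in HEK293T cells and isolated by immunoprecipitation or EGFP trap. It is incubated 30 min at 30°C in 50 mM Tris/HCl pH 7.5, 1 mM DTT, 0.1 mg/ml BSA with one of: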"}, "[6]": {"target": "NIPP1 FHA domain (15N-labelled, for NMR)", "experiment": "NMR titration"}}, "note": "Residue numbers refer to the chain shown, from its start. “Also recorded” adds a separate entry of the source. Non-standard residues stand in square brackets, D forms with d. No end group written: not given here. pT = C[C@@H](OP(=O)(O)O)[C@H](N)C(=O)O"}
{"molecule": "CC[C@H](CO)Nc1nc(NCc2ccccc2)c2ncn(C(C)C)c2n1", "note": "[roscovitine]", "values": [{"measurement": "binding of EGFP-EZH2 to GST-FHA", "setting": "EGFP-EZH2 [1]", "value": "abolished"}, {"measurement": "detection of EGFP-EZH2 by pTP5 antibody", "setting": "EGFP-EZH2 [1]", "value": "not detected"}]}
{"molecule": "ANSRCQ(p)TPIKMK [pTP5]", "values": [{"measurement": "EZH2-FHA interaction in presence of peptide", "setting": "[2]", "value": "decreased EZH2-FHA interaction"}, {"measurement": "saturation of binding", "setting": "NIPP1 FHA domain; 10-fold molar excess of the peptide", "value": "Saturation was not achieved even after a 10-fold molar excess of the peptide"}, {"measurement": "binding of purified FHA domain to EZH2-derived dodecapeptide", "setting": "NIPP1 FHA domain; summary in Discussion", "value": "interacts rather poorly"}]}
{"molecule": "EZH2-WT: EGFP- or Dam-tagged wild-type mouse EZH2", "values": [{"measurement": "abundance of EED, SUZ12 and RbAp48 in complex", "setting": "EED, SUZ12 and RbAp48", "value": "equally abundant"}, {"measurement": "associated PP1", "setting": "PP1", "value": "contained the same amount of PP1"}]}
{"molecule": "EZH2-mTP5: EZH2 with Thr416 (TP5) mutated to Ala", "values": [{"measurement": "abundance of EED, SUZ12 and RbAp48 in complex", "setting": "EED, SUZ12 and RbAp48", "value": "equally abundant"}, {"measurement": "binding of EZH2 TP mutant to GST-FHA", "setting": "NIPP1-FHA domain", "value": "complete loss of binding"}, {"measurement": "associated PP1", "setting": "PP1", "value": "contained the same amount of PP1"}, {"measurement": "co-immunoprecipitation with endogenous NIPP1", "setting": "endogenous NIPP1", "value": "no longer co-immunoprecipitated with endogenous NIPP1"}, {"measurement": "pTP5 signal", "setting": "EGFP-EZH2 [3]", "value": "not detected"}, {"measurement": "in vitro phosphorylation of EZH2 by CDK2", "setting": "EGFP-EZH2 [4]", "value": "moderately reduced"}]}
{"molecule": "B1", "values": [{"measurement": "co-precipitation of PRC2 components", "setting": "EZH2, EED and SUZ12", "value": "Both EZH2 and EED co-precipitated; also recorded: SUZ12, which interacts directly with EZH2 but not with EED ([19]), only co-precipitated with the WT NIPP1 fusion"}]}
{"molecule": "B2", "values": [{"measurement": "co-precipitation of PRC2 components", "setting": "EZH2, EED and SUZ12", "value": "only EED co-sedimented"}]}
{"molecule": "B3", "values": [{"measurement": "effect on PP1-mediated dephosphorylation of EGFP-EZH2", "setting": "EGFP-EZH2 [5]; 500 nM PP1, recombinant His-NIPP1 4.5 µM to 55 nM", "value": "abolished"}, {"measurement": "dephosphorylation of EGFP-EZH2 by immunoprecipitated NIPP1/PP1", "setting": "EGFP-EZH2 [5]; after pretreatment with trypsin", "value": "the immunoprecipitate dephosphorylated EGFP-EZH2"}, {"measurement": "dephosphorylation of EGFP-EZH2 by immunoprecipitated NIPP1/PP1", "setting": "EGFP-EZH2 [5]; without trypsin pretreatment, co-precipitated PP1 present", "value": "not dephosphorylated"}]}
{"molecule": "ANSRCQ[pT]PIKMK", "note": "[EZH2 410-421 peptide, phosphorylated at Thr416 (pTP5)]", "values": [{"measurement": "Kd", "setting": "[6]", "value": 1900, "unit": "µM"}]}
